Results on three compounds are retold here after paper PMC3711073 (Angewandte Chemie (International ed. in English), 2012).

Molecules are shown by their SMILES. Read-outs that look alike come from different tables or passages of the source.

By IC50 is commonly meant the concentration that inhibits the measured activity by half.

Experiment [1] has as its target Fl-KID-GACKIX complex (GACKIX domain of CBP/p300) (Mus musculus, UniProt P45481). The experiment in a line: Fluorescence polarization inhibition of the Fl-KID-GACKIX complex. It is filed as binding. The method, boiled down: (§1)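 Test compound added at increasing concentrations to the preformed GACKIX domain complex with either fluorescein-tagged MLL activation-domain peptide or fluorescein-tagged pKID peptide. Displacement was tracked as the change in fluorescence polarization.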
Background: Polarisation of emitted light reports the rotation of a fluorescent probe.

Experiment [2] concerns the target MLL-GACKIX complex (GACKIX domain of CBP/p300) (Mus musculus, UniProt P45481). It is filed as binding. The method, boiled down: as §1
Experiment [3] has as its system c-Jun-driven gene Cyclin D1. Description: Cell-based assay of c-Jun-driven gene Cyclin D1 expression. As to conditions: SI Figure 7.
Experiment [4] addresses GACKIX domain of CBP/p300 (Mus musculus, UniProt P45481). Description: Ligand-detected 1D 1H-NMR binding to GACKIX with MLL and KID peptide competition. To be noted: sekikaic acid 15 μM, GACKIX 5 μM, MLL and pKID peptide 15 μM each. The method, boiled down: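 Aromatic 1H resonances of the test compound (15 μM) were recorded alone and after adding GACKIX (5 μM). MLL and pKID peptides (15 μM each) were then added singly or together. Resonance positions were compared with the unbound-state spectrum to judge reversal of binding.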

The target of a further experiment is T1, VP2-Med15(107-357) (Saccharomyces cerevisiae, UniProt P19659).
T1 sequence (P19659 107-357): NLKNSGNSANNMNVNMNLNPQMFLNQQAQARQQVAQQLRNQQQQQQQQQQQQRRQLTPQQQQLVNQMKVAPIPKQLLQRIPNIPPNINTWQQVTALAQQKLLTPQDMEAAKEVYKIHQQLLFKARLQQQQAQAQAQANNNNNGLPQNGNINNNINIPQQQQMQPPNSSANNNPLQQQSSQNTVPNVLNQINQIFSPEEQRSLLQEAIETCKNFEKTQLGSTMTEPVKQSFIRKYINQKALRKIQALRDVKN
The experiment in a line: Competitive FP binding assay of VP2 with Med15. To be noted: specificity.

MLL-GACKIX complex (GACKIX domain of CBP/p300), sequence (P45481 586-665 limits assumed, one chain of several): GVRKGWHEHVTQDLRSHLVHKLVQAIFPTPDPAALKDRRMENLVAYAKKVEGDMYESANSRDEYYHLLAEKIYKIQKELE
Fl-KID-GACKIX complex (GACKIX domain of CBP/p300), sequence (P45481 586-665 limits assumed, one chain of several): as above
GACKIX domain of CBP/p300, sequence (P45481 586-665 limits assumed): as the sequence (P45481 586-665 limits assumed, one chain of several) above

Regarding `Cc1cc(OC(=O)c2c(C)cc(O)cc2O)cc(O)c1C(=O)O` [lecanoric acid, reference compound], in experiment [1] (competitive FP binding assay), the “Inhibition of Fl-KID binding to GACKIX (in words)” value was “unable to significantly inhibit”. In addition, the “Inhibition of Fl-MLL binding to GACKIX (in words)” value in experiment [2] (competitive FP binding assay) is “unable to significantly inhibit”. The “Effect on expression of c-Jun-driven gene Cyclin D1 in cells” value (“Effect on expression” below) in experiment [3] is “no effect”.
As to `CCCCCc1c2c(cc(O)c1C(=O)O)OC(=O)c1c(cc(OC)cc1C(=O)CCCC)O2` [lobaric acid], the half-maximal inhibitory concentration (IC50) in experiment [1] turned out to be 25 µM; in experiment [2], 17 µM. In experiment [3], the “Effect on expression” value is on record as “dose dependent down regulation”.
In the case of `CCCc1cc(OC)cc(O)c1C(=O)Oc1c(OC)cc(CCC)c(C(=O)O)c1O` [sekikaic acid], the “Reversibility of binding to GACKIX” value in experiment [4] is listed as “reversible”. Also, the “Inhibition of VP2-Med15(107-357) (in words)” value at VP2-Med15(107-357) was “did not significantly inhibit”. Moreover, in experiment [2] (read-out: IC50, inhibition of the MLL-GACKIX complex, FP, fluorescein-tagged MLL), the IC50 was 34 µM. In addition, the “Effect on expression” value in experiment [3] is “dose dependent down regulation”.
